According to article PMC4077287 (Angewandte Chemie (International ed. in English), 2013):

Columns and labels:
[1] = test system: apoptotic tumors; details: ref 7a; cited from earlier work
[2] = test system: caspase-3 level in HeLa tumor xenograft; assay: Caspase-3 level detected in Dox-treated tumors; type: in vivo, nude mice; details: intratumoral Dox 0.2 mg, 4 days post treatment
How it was run: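 HeLa xenografts on the right shoulder of nude mice were imaged before and 4 days after intratumoral Dox (0.2 mg). The 18F-labeled caspase-3-activatable nano-aggregation tracer or its D-peptide control (5–15 MBq) was given i.v. by tail vein. Static 5 min PET scans were taken at 65, 125 and 182 min post injection. Tumor and muscle uptake was reported as %ID/g, with the tumor/muscle ratio taken from average region uptake.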

[3] = test system: caspase-3 activity in HeLa cell lysates; assay: Caspase-3 assay of lysates of Dox-treated HeLa cells; type: cell-based; details: doxorubicin 2 μM, 24 h

SMILES | trend of uptake in apoptotic tumors over time after injection [1] | caspase-3 level increase in treated tumors [2] [fold] | caspase-3 activity of lysates of Dox-treated cells vs non-treated cells [3] [fold]
O=C1C(=O)N(Cc2cn(CC[18F])nn2)c2ccc(S(=O)(=O)N3CCCC3COc3ccc(F)cc3F)cc21 (stereo not drawn) [[^18F]ICMT-11] | decreased over the time after injection | – | –
COc1cccc2c1C(=O)c1c(O)c3c(c(O)c1C2=O)C[C@@](O)(C(=O)CO)C[C@@H]3O[C@H]1C[C@H](N)[C@H](O)[C@H](C)O1 [Dox, doxorubicin] | – | 1.9 | 9.5
